# Data: ChEMBL document CHEMBL2086368, “Sulfonilamidothiopyrimidone and thiopyrimidone derivatives as selective COX-2 inhibitors: synthesis, biological evaluation, and docking studies” (Eur J Med Chem, 2012)
# The source made the active and inactive calls. The rule behind the calls is not given here.
# What was measured:
# PBL [1] = test: Antiproliferative activity against human PBL assessed as incorporation of BrdU at 10 uM after 2 to 24 hrs; format: cell-based
# Summary of the method: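 Human PBLs in RPMI 1640 with 10% heat-inactivated FCS, 1% penicillin/streptomycin, 2 mM L-glutamine, stimulated with PHA and 60 U/ml IL-2; exposed to test agent for 24 h at 37 °C, 5% CO2. DNA synthesis read by immunochemical detection of incorporated BrdU after partial DNA denaturation.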
# PBL [2] = test: Inhibition of COX2 expression in PMA-Ion-stimulated human PBL at 10 uM after 20 hrs by Western blot analysis; format: functional, cell-based
# Summary of the method: (§1)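 PBLs treated with PMA 15 ng/ml plus ionomycin, alone or with inhibitor, for 20 h at 37 °C; NS398 as inhibition control. Lysates quantified by BCA, resolved on 10% SDS-PAGE, semidry-blotted to PVDF, probed with rabbit anti-human COX-2 (1:500) and anti-α-tubulin loading control, ECL detection.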
# [3] = molecular target: Prostaglandin G/H synthase 2 (Ovis aries) (UniProt P79208); settings: at 5 nM
# PBL [4] = test: Cytotoxicity against IL2-stimulated human PBL assessed as cell death at 10 uM after 24 hrs by MTT assay; format: cell-based
# Summary of the method: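 IL-2-treated human PBLs given 1, 10 or 50 (micromolar) test agent for 24 h. Viability read by MTT (0.15 mg/ml, 4 h, 37 °C) reduction to formazan, absorbance at 570 nm with 655 nm reference. DMSO served as cell-death control.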
# [5] = molecular target: T1, Prostaglandin G/H synthase 2 (Homo sapiens) (UniProt P35354); test: Inhibition of COX2-mediated PGE2 production in PMA-Ion-stimulated human PBL at 10 uM after 24 hrs by ELISA
# T1 sequence (whole entry): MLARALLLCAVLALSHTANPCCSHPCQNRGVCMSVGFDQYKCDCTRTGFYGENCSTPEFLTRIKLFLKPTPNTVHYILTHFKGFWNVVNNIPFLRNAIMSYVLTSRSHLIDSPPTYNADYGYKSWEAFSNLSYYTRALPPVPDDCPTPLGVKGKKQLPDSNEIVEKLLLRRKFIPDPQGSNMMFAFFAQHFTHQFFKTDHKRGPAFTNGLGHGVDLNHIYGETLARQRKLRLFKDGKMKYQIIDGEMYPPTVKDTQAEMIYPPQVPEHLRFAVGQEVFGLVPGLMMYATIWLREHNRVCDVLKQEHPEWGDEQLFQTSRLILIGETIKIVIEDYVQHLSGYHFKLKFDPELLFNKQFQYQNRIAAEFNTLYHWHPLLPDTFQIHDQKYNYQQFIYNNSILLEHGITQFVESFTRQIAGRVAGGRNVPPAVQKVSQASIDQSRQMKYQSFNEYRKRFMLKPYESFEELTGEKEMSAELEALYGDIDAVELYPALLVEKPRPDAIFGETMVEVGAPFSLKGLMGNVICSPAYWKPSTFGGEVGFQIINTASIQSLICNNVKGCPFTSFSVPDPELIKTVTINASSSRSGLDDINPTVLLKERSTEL
# [6] = molecular target: T1, Prostaglandin G/H synthase 2 (Homo sapiens); test: Increase of COX2-mediated PGE2 production in PMA-Ion-stimulated human PBL at 10 uM after 24 hrs by ELISA
# [7] = molecular target: T1, Prostaglandin G/H synthase 2 (Homo sapiens); test: Increase of COX2-mediated PGE2 production in PMA-Ion-stimulated human PBL at 10 uM after 24 hrs by ELISA relative to control
# PBL [8] = test: Inhibition of COX2 expression in PMA-Ion-stimulated human PBL at 5 uM after 20 hrs by Western blot analysis; format: functional, cell-based; summary of the method: as §1
# Chain of Prostaglandin G/H synthase 2 (Ovis aries) (P79208 whole entry, looked up): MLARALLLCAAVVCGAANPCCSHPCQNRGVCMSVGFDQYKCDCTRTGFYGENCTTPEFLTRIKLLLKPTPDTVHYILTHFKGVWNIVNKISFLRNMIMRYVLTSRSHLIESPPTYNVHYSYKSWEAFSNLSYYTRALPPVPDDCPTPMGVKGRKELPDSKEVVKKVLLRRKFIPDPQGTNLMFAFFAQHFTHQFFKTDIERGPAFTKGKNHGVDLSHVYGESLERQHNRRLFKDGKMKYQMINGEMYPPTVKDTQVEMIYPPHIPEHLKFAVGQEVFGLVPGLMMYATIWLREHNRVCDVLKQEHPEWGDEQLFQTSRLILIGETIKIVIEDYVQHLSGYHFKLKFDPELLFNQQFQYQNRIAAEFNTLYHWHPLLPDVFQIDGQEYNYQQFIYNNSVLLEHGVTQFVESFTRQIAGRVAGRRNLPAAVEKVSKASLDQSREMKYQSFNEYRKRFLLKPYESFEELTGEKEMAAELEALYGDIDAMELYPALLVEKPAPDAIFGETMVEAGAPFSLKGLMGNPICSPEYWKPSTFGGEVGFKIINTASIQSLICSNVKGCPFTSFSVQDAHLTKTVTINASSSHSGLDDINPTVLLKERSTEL
Compound,inhibition [5],Activity (PBL [4]),other results
CS(=O)(=O)Nn1c(Sc2ccccc2C(=O)O)nc2ccsc2c1=O,–,Non-toxic,Activity [6]: Active
O=C1Nn2c(nc3c(sc4ccccc43)c2=O)SC1c1ccccc1 (configuration not stated),–,Non-toxic,Activity [6]: Active
CS(=O)(=O)Nn1c(SC2CCCCC2)nc2sc(-c3ccccc3)cc2c1=O,–,Non-toxic,fold change (FC) [7]: 2.9
COc1ccc(C2=Nn3c(nc4sc(-c5ccccc5)cc4c3=O)SC2)cc1,inactive,Non-toxic,–
CCc1nn2c(=O)c3cc(-c4ccccc4)sc3nc2s1,–,Non-toxic,–
CC(Sc1nc2c(sc3ccccc32)c(=O)n1N)C(=O)O (configuration not stated),–,Non-toxic,–
Cc1sc2nc(SC3CCCCC3)n(NS(C)(=O)=O)c(=O)c2c1C,–,Non-toxic,Activity [6]: Active
O=c1c2sc3ccccc3c2nc2n1N=C(c1ccccc1)CS2,inactive,Non-toxic,–
CS(=O)(=O)Nc1ccc([N+](=O)[O-])cc1OC1CCCCC1,–,–,inhibition (PBL [8]): Active
CS(=O)(=O)Nn1c(Sc2ccc([N+](=O)[O-])cc2[N+](=O)[O-])nc2sc3c(c2c1=O)CCCC3,–,Non-toxic,–
Nn1c(SC(C(=O)O)c2ccccc2)nc2c([nH]c3ccccc32)c1=O (configuration not stated),–,Non-toxic,–

# Continued, in another order:
inhibition [5],Compound,Activity (PBL [4]),other results
> 50%,CS(=O)(=O)Nn1c(Sc2ccc(F)cc2F)nc2sc(-c3ccccc3)cc2c1=O,Non-toxic,Activity (PBL [1]): Non-toxic; inhibition (PBL [2]): Active; inhibition [3]: 50%
20%,CS(=O)(=O)Nn1c(Sc2ccccc2C(=O)O)nc2sc(-c3ccccc3)cc2c1=O,Non-toxic,Activity (PBL [1]): Non-toxic; inhibition (PBL [2]): Active; inhibition [3]: 50%
20%,CS(=O)(=O)Nn1c(Sc2ccc([N+](=O)[O-])cc2)nc2sc(-c3ccccc3)cc2c1=O,Non-toxic,Activity (PBL [1]): Non-toxic; inhibition (PBL [2]): Active; inhibition [3]: 50%
20%,CS(=O)(=O)Nn1c(Sc2ccccc2[N+](=O)[O-])nc2sc(-c3ccccc3)cc2c1=O,Non-toxic,Activity (PBL [1]): Non-toxic; inhibition (PBL [2]): Active; inhibition [3]: 50%
